# Data taken from ChEMBL document CHEMBL2311390, “Synthesis and preliminary evaluation of pharmacological properties of some piperazine derivatives of xanthone” (Bioorg Med Chem, 2013).
# Columns and labels:
# Rattus norvegicus [1] = test: Cardiotoxicity in Wistar rat assessed as PQ interval at 2.5 mg/kg, iv after 5 mins by ECG analysis; assay type: toxicity, organism-based; parameters: dose 2.5 mg/kg, route intravenous; settings: in vivo
# Method in brief: (§1)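 Male normotensive Wistar rats (170–350 g, groups of six) were anaesthetised. Compound was given iv at 1 mL/kg. ECG was recorded just before dosing and at 1, 5 and 15 min after, and PQ, QRS and QT intervals and heart rate were read. Groups were compared by one-way ANOVA.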
# Rattus norvegicus [2] = test: Cardiotoxicity in Wistar rat assessed as PQ interval at 2.5 mg/kg, iv after 10 mins by ECG analysis; assay type: toxicity, organism-based; parameters: dose 2.5 mg/kg, route intravenous; settings: in vivo
# Rattus norvegicus [3] = test: Cardiotoxicity in Wistar rat assessed as QT interval at 2.5 mg/kg, iv after 15 mins by ECG analysis; assay type: toxicity, organism-based; parameters: dose 2.5 mg/kg, route intravenous; settings: in vivo, 0.25 h; method in brief: as §1
# Rattus norvegicus [4] = test: Cardiotoxicity in Wistar rat assessed as QRS interval at 2.5 mg/kg, iv after 5 mins by ECG analysis; assay type: toxicity, organism-based; parameters: dose 2.5 mg/kg, route intravenous; settings: in vivo; method in brief: as §1
# Rattus norvegicus [5] = test: Antiarrhythmic activity in iv dosed Wistar rat adrenaline-induced arrhythmia model assessed as reduction of heart-rhythm disturbance administered 15 mins adrenaline-challenge; assay type: functional; settings: 0.25 h
# Method in brief: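 Anaesthetised male Wistar rats (thiopental 75 mg/kg ip). Test compound iv at 1 mL/kg, given 15 min before adrenaline 20 µg/kg iv. Activity means no premature beats and inhibition of arrhythmia, judged against a control group. There were three dose groups of six rats. ED50 with confidence limits was calculated by the Litchfield–Wilcoxon method.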
# Rattus norvegicus [6] = test: Hypotensive activity in normotensive Wistar rat assessed as reduction of diastolic blood pressure at 0.625 mg/kg, iv after 20 mins; assay type: functional, Artery
# Method in brief: (§2)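 Male normotensive Wistar rats were anaesthetised with thiopental 75 mg/kg ip. The right carotid artery was cannulated with heparinised saline for pressure recording. After 5 min of stabilisation, compound was injected into the tail vein at 1 mL/kg. Systolic and diastolic pressure were followed up to 60 min. Data are means ± SEM of 5–6 rats, analysed by one-way ANOVA.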
# [7] = Displacement of [3H]CGP-12177 from beta1-adrenergic receptor in rat cerebral cortex by liquid scintillation counting; assay type: tissue-based
# Method in brief: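 Rat cerebral cortex was homogenised in ice-cold 50 mM Tris-HCl pH 7.6 and spun at 20,000 g for 20 min at 0–4 °C, then washed once. Radioligands: [3H]prazosin 0.2 nM for α1, [3H]clonidine 2 nM for α2, [3H]CGP-12177 0.2 nM for β1. Test compounds were run at 7–8 concentrations from 10^-11 to 10^-4 M. Nonspecific binding was defined with phentolamine (α1), clonidine (α2) or propranolol (β1). Counting was by liquid scintillation, in duplicate. Ki was derived by Cheng–Prusoff from 2–3 experiments.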
# Rattus norvegicus [8] = test: Cardiotoxicity in Wistar rat assessed as PQ interval at 2.5 mg/kg, iv after 15 mins by ECG analysis; assay type: toxicity, organism-based; parameters: dose 2.5 mg/kg, route intravenous; settings: in vivo, 0.25 h; method in brief: as §1
# Rattus norvegicus [9] = test: Cardiotoxicity in Wistar rat assessed as QT interval at 2.5 mg/kg, iv after 10 mins by ECG analysis; assay type: toxicity, organism-based; parameters: dose 2.5 mg/kg, route intravenous; settings: in vivo
# Rattus norvegicus [10] = test: Cardiotoxicity in Wistar rat assessed as QRS interval at 2.5 mg/kg, iv after 10 mins by ECG analysis; assay type: toxicity, organism-based; parameters: dose 2.5 mg/kg, route intravenous; settings: in vivo
# Rattus norvegicus [11] = test: Cardiotoxicity in Wistar rat assessed as QRS interval at 2.5 mg/kg, iv after 15 mins by ECG analysis; assay type: toxicity, organism-based; parameters: dose 2.5 mg/kg, route intravenous; settings: in vivo, 0.25 h; method in brief: as §1
# Rattus norvegicus [12] = test: Hypotensive activity in normotensive Wistar rat assessed as reduction of systolic blood pressure at 0.31 mg/kg, iv after 30 mins; assay type: functional, Artery
# Method in brief: (§3)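 Male normotensive Wistar rats (170–350 g) anaesthetised with thiopental 75 mg/kg ip; right carotid artery cannulated with heparinised saline-filled polyethylene tubing for pressure recording. After a 5 min stabilisation, compound given into the caudal vein at 1 mL/kg. Systolic pressure is recorded at 0, 5, 10, 20, 30 and 60 min, and the data are reported as mean ± SEM of five to six animals, with one-way ANOVA.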
# Rattus norvegicus [13] = test: Cardiotoxicity in Wistar rat assessed as hear beats per min at 2.5 mg/kg, iv after 5 mins by ECG analysis; assay type: toxicity, organism-based; parameters: dose 2.5 mg/kg, route intravenous; settings: in vivo; method in brief: as §1
# Rattus norvegicus [14] = test: Cardiotoxicity in Wistar rat assessed as hear beats per min at 2.5 mg/kg, iv after 15 mins by ECG analysis; assay type: toxicity, organism-based; parameters: dose 2.5 mg/kg, route intravenous; settings: in vivo, 0.25 h; method in brief: as §1
# Rattus norvegicus [15] = test: Cardiotoxicity in Wistar rat assessed as hear beats per min at 2.5 mg/kg, iv after 10 mins by ECG analysis; assay type: toxicity, organism-based; parameters: dose 2.5 mg/kg, route intravenous; settings: in vivo
# Rattus norvegicus [16] = test: Hypotensive activity in normotensive Wistar rat assessed as reduction of systolic blood pressure at 0.625 mg/kg, iv after 5 mins; assay type: functional, Artery; method in brief: as §3
# Rattus norvegicus [17] = test: Hypotensive activity in normotensive Wistar rat assessed as reduction of diastolic blood pressure at 0.16 mg/kg, iv after 30 mins; assay type: functional, Artery; method in brief: as §2
# Rattus norvegicus [18] = test: Cardiotoxicity in Wistar rat assessed as QT interval at 2.5 mg/kg, iv after 5 mins by ECG analysis; assay type: toxicity, organism-based; parameters: dose 2.5 mg/kg, route intravenous; settings: in vivo; method in brief: as §1
# Rattus norvegicus [19] = test: Cardiotoxicity in Wistar rat assessed as QRS interval at 10 mg/kg, iv after 5 mins by ECG analysis; assay type: toxicity, organism-based; parameters: dose 10 mg/kg, route intravenous; settings: in vivo
# Method in brief: (§4)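 Male normotensive Wistar rats, 170–350 g, six per group. Compound given iv at a constant volume of 1 mL/kg. ECG was recorded just before dosing and at 1, 5 and 15 min after. PQ, QRS and QT intervals and heart rate were read from the trace. Groups were compared by one-way ANOVA.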
# Rattus norvegicus [20] = test: Hypotensive activity in normotensive Wistar rat assessed as reduction of systolic blood pressure at 2.5 mg/kg, iv after 20 mins; assay type: functional, Artery
# Method in brief: as §2, with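 “rats (170–350 g)” for “rats”, “heparin-saline tubing” for “heparinised saline”, “After a” for “After”, “min” for “min of”, “a caudal” for “the tail”, “animals, compared” for “rats, analysed”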
# Rattus norvegicus [21] = test: Hypotensive activity in normotensive Wistar rat assessed as reduction of diastolic blood pressure at 2.5 mg/kg, iv after 10 mins; assay type: functional, Artery
# Method in brief: as §2, with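 “rats (170–350 g)” for “rats”, “heparin-saline tubing” for “heparinised saline”, “After a” for “After”, “min” for “min of”, “a caudal” for “the tail”, “animals, compared” for “rats, analysed”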
# Rattus norvegicus [22] = test: Hypotensive activity in normotensive Wistar rat assessed as reduction of diastolic blood pressure at 2.5 mg/kg, iv after 5 mins; assay type: functional, Artery
# Method in brief: as §2, with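 “rats (170–350 g)” for “rats”, “heparin-saline tubing” for “heparinised saline”, “After a” for “After”, “min” for “min of”, “a caudal” for “the tail”, “animals, compared” for “rats, analysed”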
# Rattus norvegicus [23] = test: Hypotensive activity in normotensive Wistar rat assessed as reduction of diastolic blood pressure at 2.5 mg/kg, iv after 60 mins; assay type: functional, Artery
# Method in brief: as §2, with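 “rats (170–350 g)” for “rats”, “heparin-saline tubing” for “heparinised saline”, “After a” for “After”, “min” for “min of”, “a caudal” for “the tail”, “animals, compared” for “rats, analysed”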
# Rattus norvegicus [24] = test: Hypotensive activity in normotensive Wistar rat assessed as reduction of systolic blood pressure at 2.5 mg/kg, iv after 60 mins; assay type: functional, Artery
# Method in brief: as §2, with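 “rats (170–350 g)” for “rats”, “heparin-saline tubing” for “heparinised saline”, “After a” for “After”, “min” for “min of”, “a caudal” for “the tail”, “animals, compared” for “rats, analysed”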
# Rattus norvegicus [25] = test: Hypotensive activity in normotensive Wistar rat assessed as reduction of systolic blood pressure at 2.5 mg/kg, iv after 10 mins; assay type: functional, Artery
# Method in brief: as §2, with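 “rats (170–350 g)” for “rats”, “heparin-saline tubing” for “heparinised saline”, “After a” for “After”, “min” for “min of”, “a caudal” for “the tail”, “animals, compared” for “rats, analysed”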
# Rattus norvegicus [26] = test: Hypotensive activity in normotensive Wistar rat assessed as reduction of systolic blood pressure at 2.5 mg/kg, iv after 5 mins; assay type: functional, Artery
# Method in brief: as §2, with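 “rats (170–350 g)” for “rats”, “heparin-saline tubing” for “heparinised saline”, “After a” for “After”, “min” for “min of”, “a caudal” for “the tail”, “animals, compared” for “rats, analysed”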
# Rattus norvegicus [27] = test: Hypotensive activity in normotensive Wistar rat assessed as reduction of systolic blood pressure at 2.5 mg/kg, iv after 30 mins; assay type: functional, Artery
# Method in brief: as §2, with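 “rats (170–350 g)” for “rats”, “heparin-saline tubing” for “heparinised saline”, “After a” for “After”, “min” for “min of”, “a caudal” for “the tail”, “animals, compared” for “rats, analysed”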
# Rattus norvegicus [28] = test: Cardiotoxicity in Wistar rat assessed as hear beats per min at 10 mg/kg, iv after 10 mins by ECG analysis; assay type: toxicity, organism-based; parameters: dose 10 mg/kg, route intravenous; settings: in vivo
# Rattus norvegicus [29] = test: Hypotensive activity in normotensive Wistar rat assessed as reduction of diastolic blood pressure at 2.5 mg/kg, iv after 20 mins; assay type: functional, Artery
# Method in brief: as §2, with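 “rats (170–350 g)” for “rats”, “heparin-saline tubing” for “heparinised saline”, “After a” for “After”, “min” for “min of”, “a caudal” for “the tail”, “animals, compared” for “rats, analysed”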
# Rattus norvegicus [30] = test: Hypotensive activity in normotensive Wistar rat assessed as reduction of diastolic blood pressure at 2.5 mg/kg, iv after 30 mins; assay type: functional, Artery
# Method in brief: as §2, with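 “rats (170–350 g)” for “rats”, “heparin-saline tubing” for “heparinised saline”, “After a” for “After”, “min” for “min of”, “a caudal” for “the tail”, “animals, compared” for “rats, analysed”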
# Rattus norvegicus [31] = test: Cardiotoxicity in Wistar rat assessed as PQ interval at 5 mg/kg, iv after 15 mins by ECG analysis; assay type: toxicity, organism-based; parameters: dose 5 mg/kg, route intravenous; settings: in vivo, 0.25 h; method in brief: as §4
Ki [7],SMILES,Activity (Rattus norvegicus [1]),Activity (Rattus norvegicus [2]),Activity (Rattus norvegicus [3]),Activity (Rattus norvegicus [4]),ED50 (Rattus norvegicus [5]),Activity (Rattus norvegicus [8]),Activity (Rattus norvegicus [9]),Activity (Rattus norvegicus [10]),Activity (Rattus norvegicus [11]),Activity (Rattus norvegicus [12]),Activity (Rattus norvegicus [13]),Activity (Rattus norvegicus [14]),Activity (Rattus norvegicus [15]),Activity (Rattus norvegicus [17]),Activity (Rattus norvegicus [18]),Activity (Rattus norvegicus [20]),Activity (Rattus norvegicus [21]),Activity (Rattus norvegicus [22]),Activity (Rattus norvegicus [23]),also measured
3.2 µM,COc1ccccc1N1CCN(CCCOc2cccc3c(=O)c4ccccc4oc23)CC1.Cl,43 ms,43.2 ms,71.8 ms,20.4 ms,0.69 mg/kg,43.5 ms,69.8 ms,20.6 ms,20.3 ms,119.5 mmHg,314.4 bpm,295.7 bpm,306.7 bpm,100 mmHg,70 ms,–,–,–,–,Activity (Rattus norvegicus [6]): 110.5 mmHg; Activity (Rattus norvegicus [16]): 122 mmHg
–,Cl.Cl.Cl.O=c1c2ccc(Cl)cc2oc2c(OCC(O)CN3CCN(Cc4ccccc4)CC3)cccc12 (racemic),–,–,–,–,–,–,–,–,–,–,–,–,–,–,–,152.5 mmHg,132.2 mmHg,128.7 mmHg,134.2 mmHg,Activity (Rattus norvegicus [19]): 19.2 ms; Activity (Rattus norvegicus [24]): 151.2 mmHg; Activity (Rattus norvegicus [25]): 149.5 mmHg; Activity (Rattus norvegicus [26]): 147.2 mmHg; Activity (Rattus norvegicus [27]): 152.2 mmHg; Activity (Rattus norvegicus [28]): 285 bpm; Activity (Rattus norvegicus [29]): 134.5 mmHg; Activity (Rattus norvegicus [30]): 134.2 mmHg
7.6 µM,COc1ccccc1N1CCN(CC(O)COc2cccc3c(=O)c4ccccc4oc23)CC1.Cl (racemic),44.3 ms,43.3 ms,68.4 ms,19.6 ms,0.88 mg/kg,42.8 ms,68.2 ms,19.8 ms,20.2 ms,118.6 mmHg,341.2 bpm,303.3 bpm,315.2 bpm,101.8 mmHg,69.7 ms,–,–,–,–,–
5.2 µM,Cl.Cl.O=c1c2ccccc2oc2c(OCC(O)CN3CCN(C/C=C/c4ccccc4)CC3)cccc12 (racemic),–,–,–,–,–,–,–,–,–,–,–,–,–,–,–,139.8 mmHg,117.2 mmHg,118.4 mmHg,105 mmHg,Activity (Rattus norvegicus [24]): 125.6 mmHg; Activity (Rattus norvegicus [25]): 144.2 mmHg; Activity (Rattus norvegicus [31]): 41.7 ms; Activity (Rattus norvegicus [26]): 144.2 mmHg; Activity (Rattus norvegicus [27]): 132.6 mmHg; Activity (Rattus norvegicus [29]): 114 mmHg; Activity (Rattus norvegicus [30]): 110.8 mmHg
